Test results as given in ChEMBL document CHEMBL1914331, “N-O chemistry for antibiotics: discovery of N-alkyl-N-(pyridin-2-yl)hydroxylamine scaffolds as selective antibacterial agents using nitroso Diels-Alder and ene chemistry” (J Med Chem, 2011).
Converted amounts (≈) assume the structure as drawn.

Key:
[1] = test system: HeLa; experiment: Cytotoxicity against human HeLa cells; assay type: cell-based
[2] = test system: Pseudomonas aeruginosa; experiment: Antimicrobial activity against Pseudomonas aeruginosa 799/61 after 24 hrs by Kirby-Bauer agar diffusion assay; assay type: functional
Method in brief: (§1)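 Modified Kirby-Bauer well diffusion. Overnight LB cultures (18–24 h) were standardized in 0.9% saline to 0.5 McFarland and mixed into melted MHII agar at 47–50 °C, giving ~5×10³ CFU/mL. 9 mm wells received 50 µL of 2.0 mM compound in 10:1 MeOH:DMSO. Plates were incubated 24 h at 37 °C, then growth-inhibition zone diameter was measured (mm) by caliper.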

[3] = test system: Enterococcus faecalis; experiment: Antimicrobial activity against Enterococcus faecalis ATCC 49532 assessed after 18 hrs by broth microdilution method; assay type: functional; settings: ATCC 49532, 18 h
Method in brief: (§2)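 CLSI broth microdilution in cation-adjusted MHII broth. 20 mM DMSO stocks were diluted to 512 µM, then serially 2-fold, giving final 128–0.0625 µM with 5×10⁵ CFU/mL inoculum. Incubated 18 h at 37 °C. MIC90 was the lowest concentration giving 90% inhibition by visual turbidity versus DMSO wells. Run in triplicate.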

[4] = test system: Sporobolomyces salmonicolor; experiment: Antimicrobial activity against Sporidiobolus salmonicolor 549 after 24 hrs by Kirby-Bauer agar diffusion assay; assay type: functional; method in brief: as §1
[5] = test system: Escherichia coli; experiment: Antimicrobial activity against Escherichia coli DC2 after 24 hrs by Kirby-Bauer agar diffusion assay; assay type: functional; method in brief: as §1
[6] = test system: Staphylococcus aureus; experiment: Antimicrobial activity against methicillin-resistant Staphylococcus aureus 134/94 after 24 hrs by Kirby-Bauer agar diffusion assay; assay type: functional
Method in brief: (§3)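 Overnight LB cultures (18–24 h) adjusted to a 0.5 McFarland standard (1.5×10^6 CFU/mL in 0.9% saline), then 0.1 mL mixed into 34 mL molten MHII agar at 47–50 °C (~5×10^3 CFU/mL). 50 µL of 2.0 mM compound in 10:1 MeOH:DMSO placed in 9 mm wells. Incubated at 37 °C for 24 h; inhibition zone diameter (mm) measured by caliper.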

[7] = test system: Micrococcus luteus; experiment: Antimicrobial activity against Micrococcus luteus ATCC 10240 assessed after 18 hrs by broth microdilution method; assay type: functional; settings: ATCC 10240, 18 h; method in brief: as §2
[8] = test system: Mycolicibacterium vaccae; experiment: Antimicrobial activity against Mycobacterium vaccae IMET 10670 after 24 hrs by Kirby-Bauer agar diffusion assay; assay type: functional; method in brief: as §1
[9] = test system: Escherichia coli; experiment: Antimicrobial activity against Escherichia coli DC0 after 24 hrs by Kirby-Bauer agar diffusion assay; assay type: functional; method in brief: as §1
[10] = test system: Micrococcus luteus; experiment: Antimicrobial activity against Micrococcus luteus ATCC 10240 after 24 hrs by Kirby-Bauer agar diffusion assay; assay type: functional; method in brief: as §1
[11] = test system: MCF7; experiment: Cytotoxicity against human MCF7 cells; assay type: cell-based
[12] = test system: Enterococcus faecalis; experiment: Antimicrobial activity against vancomycin-resistant Enterococcus faecalis 1528 after 24 hrs by Kirby-Bauer agar diffusion assay; assay type: functional; method in brief: as §3
[13] = test system: Enterococcus faecalis; experiment: Antimicrobial activity against Enterococcus faecalis ATCC 49532 after 24 hrs by Kirby-Bauer agar diffusion assay; assay type: functional; method in brief: as §1
[14] = test system: PC-3; experiment: Cytotoxicity against human PC3 cells; assay type: cell-based
[15] = test system: Staphylococcus aureus; experiment: Antimicrobial activity against Staphylococcus aureus SG511 assessed after 18 hrs by broth microdilution method; assay type: functional; settings: SG511, 18 h; method in brief: as §2
[16] = test system: Pseudomonas aeruginosa; experiment: Antimicrobial activity against Pseudomonas aeruginosa 799/WT after 24 hrs by Kirby-Bauer agar diffusion assay; assay type: functional; method in brief: as §1
[17] = test system: Bacillus subtilis; experiment: Antimicrobial activity against Bacillus subtilis ATCC 6633 after 24 hrs by Kirby-Bauer agar diffusion assay; assay type: functional; method in brief: as §1
[18] = test system: Staphylococcus aureus; experiment: Antimicrobial activity against Staphylococcus aureus SG511 after 24 hrs by Kirby-Bauer agar diffusion assay; assay type: functional; method in brief: as §1

Row | Compound | Activity [1] | diameter of the inhibition zone (DIZ) [2] | MIC90 [3] [µM] | diameter of the inhibition zone (DIZ) [4] | diameter of the inhibition zone (DIZ) [5] | diameter of the inhibition zone (DIZ) [6] [mm] | MIC90 [7] [µM] | diameter of the inhibition zone (DIZ) [8] [mm] | diameter of the inhibition zone (DIZ) [9] | diameter of the inhibition zone (DIZ) [10] [mm] | Activity [11] | diameter of the inhibition zone (DIZ) [12] [mm] | diameter of the inhibition zone (DIZ) [13] [mm] | Activity [14] | MIC90 [15] [µM] | diameter of the inhibition zone (DIZ) [16] | diameter of the inhibition zone (DIZ) [17] | diameter of the inhibition zone (DIZ) [18] [mm]
1 | C=C(C)C(C)N(O)c1cccc(C)n1 (racemic) | Non-toxic | <=10 mm | > 128 | <=10 mm | <=10 mm | 11 | 4 (≈ 0.769 µg/mL) | 16 | <=10 mm | 48 | Non-toxic | 16 | 15 | Non-toxic | > 128 | <=10 mm | <=10 mm | 12
2 | C=C(C)C(CC/C(C)=C/CO)N(O)c1ccccn1 (racemic) | Non-toxic | <=10 mm | > 128 | <=10 mm | <=10 mm | 16 | 8 (≈ 2.1 µg/mL) | 16 | <=10 mm | 35 | Non-toxic | 16 | 20 | Non-toxic | 64 (≈ 16.8 µg/mL) | <=10 mm | 11 mm | 19
3 | C=C(C)C(C)N(O)c1ccc2ccccc2n1 (racemic) | Non-toxic |  | > 128 |  |  |  | 8 (≈ 1.83 µg/mL) |  |  | 31 | Non-toxic |  | 13 | Non-toxic | 128 (≈ 29.2 µg/mL) |  |  | 13
4 | CO[C@H]1C=CCC[C@@H]1N(OC(C)=O)c1ccc(Br)cn1 (racemic) | Non-toxic |  | > 128 |  |  |  | 32 (≈ 10.9 µg/mL) |  |  | 22 | Non-toxic |  | 0 | Non-toxic | > 128 |  |  | 0
5 | C=C(C)C(C)N(O)c1cc(C)on1 (racemic) | Non-toxic |  | > 128 |  |  |  | 64 (≈ 11.7 µg/mL) |  |  | 21 | Non-toxic |  | 13 | Non-toxic | > 128 |  |  | 0
6 | C=C(C)C(CCC(C)=O)N(O)c1ccccn1 (racemic) | Non-toxic |  | > 128 |  |  |  | 16 (≈ 3.75 µg/mL) |  |  | 30 | Non-toxic |  | 16 | Non-toxic | 128 (≈ 30 µg/mL) |  |  | 15
7 | C=C(C)C(C)N(O)c1ncc(C(F)(F)F)cc1Cl (racemic) | Non-toxic |  | > 128 |  |  |  | 128 (≈ 35.9 µg/mL) |  |  | 15 | Non-toxic |  | 13 | Non-toxic | > 128 |  |  | 0
8 | C=C(C)C(C)N(O)c1ccc(Br)cn1 (racemic) | Non-toxic |  | > 128 |  |  |  | 4 (≈ 1.03 µg/mL) |  |  | 35 | Non-toxic |  | 19 | Non-toxic | > 128 |  |  | 17
9 | CCCCCCN(O)c1ccccn1 | Non-toxic |  | > 128 |  |  |  | 128 (≈ 24.9 µg/mL) |  |  | 15 | Non-toxic |  | 16 | Non-toxic | > 128 |  |  | 17
